Holding throughout (type): cell-based
The subject of one data set is KB. Description: Antiproliferative activity against human KB cells after 72 hrs by SRB assay. The note with it: for IC50: Homo sapiens, KB; for Activity: human, kb. The method, boiled down:
(§1)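 SRB assay. Cells at 3–5 × 10^3/well were exposed to a range of sample concentrations for 72 h. They were fixed in 50% TCA for 30 min, stained with 0.04% SRB for 30 min, and the dye was dissolved in 10 mM Tris base. Absorbance read at 515 nm. Medium was RPMI 1640 with 10% FBS at 37 °C, 5% CO2. KBvin cells were kept in 100 nM vincristine.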

For data set [1], the system named is KBVIN. Description: Inhibition of P-gp-mediated multidrug-resistance in human KBVIN cells assessed as […] of paclitaxel-induced cell survival rate at 10 uM after 72 hrs by SRB assay. (In general: In SRB staining, fixed cells bind dye roughly in proportion to their protein.)
A further data set has as its system DU-145. Briefly: Antiproliferative activity against human DU145 cells after 72 hrs by SRB assay. The note with it: for IC50: Homo sapiens, DU-145, 72 h; for Activity: human, du-145, 72 h. Summed up:
as §1

A further data set concerns A549. Description: Antiproliferative activity against human A549 cells after 72 hrs by SRB assay. The note with it: for IC50: Homo sapiens, A549, 72 h; for Activity: human, a549, 72 h. Summed up:
as §1

Data set [2] is described as follows: Antiproliferative activity against human multidrug-resistant KBVIN cells after 72 hrs by SRB assay. The note with it: for IC50: Homo sapiens, KBVIN; for Activity: human, kbvin. The method, boiled down:
as §1

The target in data set [3] is T1, ATP-dependent translocase ABCB1 (Homo sapiens, UniProt P08183). Briefly: Inhibition of P-gp over expressed in human multidrug-resistant KBVIN cells assessed as intracellular accumulation of doxorubicin at 10uM after 3 hrs by fluorescence microplate reader analysis relative to control. Summed up: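 KBvin cells at 5 × 10^3/well were pretreated with compound for 1 h, then given doxorubicin (10 μM final) for 3 h. Cells were washed with ice-cold PBS and lysed in 1% SDS/PBS. Verapamil or CsA served as positive control.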

For data set [4], the system named is KBVIN. Briefly: Inhibition of P-gp-mediated multidrug-resistance in human KBVIN cells assessed as vincristine-induced cytotoxicity at 10 uM after 72 hrs by SRB assay. Summed up:
(§2)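 KBvin cells were exposed to graded concentrations of anticancer drug (doxorubicin, paclitaxel or vincristine), alone or with 10 μM test compound, for 72 h. Growth was read by SRB assay. IC50 was found by log-linear interpolation. Reversal fold = IC50 (drug alone) / IC50 (drug + compound). Verapamil was the positive control. Each experiment was run at least three times.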

The target in data set [5] is T1, ATP-dependent translocase ABCB1. Briefly: Inhibition of P-gp over expressed in human multidrug-resistant KBVIN cells after 10 mins by calcein AM accumulation assay. Summed up: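 KBvin cells at 5 × 10^3/well were pretreated with samples for 1 h, then given calcein-AM (1 μM final) for 10 min. Cells were washed with ice-cold PBS and lysed in 1% SDS/PBS. Calcein fluorescence read at Ex 494/Em 517 nm. Verapamil or CsA served as positive control.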

Data set [6] relates to KBVIN. Description: Inhibition of P-gp-mediated multidrug-resistance in human KBVIN cells assessed as fold decrease in paclitaxel IC50 for cytotoxic activity at 10 uM after 72 hrs by SRB assay relative to control. The method, boiled down: as §2
The test system of data set [7] is KBVIN. Description: Inhibition of P-gp-mediated multidrug-resistance in human KBVIN cells assessed as doxorubicin-induced cytotoxicity at 10 uM after 72 hrs by SRB assay. Summed up: as §2
For data set [8], the system named is NIH3T3. Briefly: Inhibition of human P-gp-mediated multidrug-resistance in mouse NIH3T3 MDR cells assessed as potentiation of in vincristine-induced cytotoxic activity at 10 uM after 72 hrs by SRB assay. The note with it: Mus musculus cells expressing human P-gp.
Data set [9] deals with KBVIN. Briefly: Inhibition of P-gp-mediated multidrug-resistance in human KBVIN cells assessed as paclitaxel-induced cytotoxicity at 10 uM after 72 hrs by SRB assay. Summed up: as §2
Data set [10] relates to KBVIN. Description: Inhibition of P-gp-mediated multidrug-resistance in human KBVIN cells assessed as fold decrease in vincristine IC50 for cytotoxic activity at 10 uM after 72 hrs by SRB assay relative to control. The method, boiled down: as §2
The test system of data set [11] is KBVIN. Briefly: Inhibition of P-gp-mediated multidrug-resistance in human KBVIN cells assessed as fold decrease in doxorubicin IC50 for cytotoxic activity at 10 uM after 72 hrs by SRB assay relative to control. Summed up: as §2
Data set [12] relates to NIH3T3. Briefly: Inhibition of human P-gp-mediated multidrug-resistance in mouse NIH3T3 MDR cells assessed as potentiation of in paclitaxel-induced cytotoxic activity at 10 uM after 72 hrs by SRB assay. The note with it: human P-gp expressed in mouse cells.
In data set [13] the test system is KBVIN. Description: (§3) Inhibition of P-gp-mediated multidrug-resistance in human KBVIN cells assessed as paclitaxel-induced cytotoxicity after 72 hrs by SRB assay. Summed up:
(§4)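 KBvin cells were cultured with 100 nM paclitaxel plus a range of compound concentrations. Growth was read by SRB, and the EC50 of reversal was derived. Verapamil was the comparator.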

The nature of data set [14]: as §3. The method, boiled down:
as §4

Each structure is given as a SMILES string. The source made the active and inactive calls. No cut-off for these calls is given here.

T1 sequence (P08183 whole entry): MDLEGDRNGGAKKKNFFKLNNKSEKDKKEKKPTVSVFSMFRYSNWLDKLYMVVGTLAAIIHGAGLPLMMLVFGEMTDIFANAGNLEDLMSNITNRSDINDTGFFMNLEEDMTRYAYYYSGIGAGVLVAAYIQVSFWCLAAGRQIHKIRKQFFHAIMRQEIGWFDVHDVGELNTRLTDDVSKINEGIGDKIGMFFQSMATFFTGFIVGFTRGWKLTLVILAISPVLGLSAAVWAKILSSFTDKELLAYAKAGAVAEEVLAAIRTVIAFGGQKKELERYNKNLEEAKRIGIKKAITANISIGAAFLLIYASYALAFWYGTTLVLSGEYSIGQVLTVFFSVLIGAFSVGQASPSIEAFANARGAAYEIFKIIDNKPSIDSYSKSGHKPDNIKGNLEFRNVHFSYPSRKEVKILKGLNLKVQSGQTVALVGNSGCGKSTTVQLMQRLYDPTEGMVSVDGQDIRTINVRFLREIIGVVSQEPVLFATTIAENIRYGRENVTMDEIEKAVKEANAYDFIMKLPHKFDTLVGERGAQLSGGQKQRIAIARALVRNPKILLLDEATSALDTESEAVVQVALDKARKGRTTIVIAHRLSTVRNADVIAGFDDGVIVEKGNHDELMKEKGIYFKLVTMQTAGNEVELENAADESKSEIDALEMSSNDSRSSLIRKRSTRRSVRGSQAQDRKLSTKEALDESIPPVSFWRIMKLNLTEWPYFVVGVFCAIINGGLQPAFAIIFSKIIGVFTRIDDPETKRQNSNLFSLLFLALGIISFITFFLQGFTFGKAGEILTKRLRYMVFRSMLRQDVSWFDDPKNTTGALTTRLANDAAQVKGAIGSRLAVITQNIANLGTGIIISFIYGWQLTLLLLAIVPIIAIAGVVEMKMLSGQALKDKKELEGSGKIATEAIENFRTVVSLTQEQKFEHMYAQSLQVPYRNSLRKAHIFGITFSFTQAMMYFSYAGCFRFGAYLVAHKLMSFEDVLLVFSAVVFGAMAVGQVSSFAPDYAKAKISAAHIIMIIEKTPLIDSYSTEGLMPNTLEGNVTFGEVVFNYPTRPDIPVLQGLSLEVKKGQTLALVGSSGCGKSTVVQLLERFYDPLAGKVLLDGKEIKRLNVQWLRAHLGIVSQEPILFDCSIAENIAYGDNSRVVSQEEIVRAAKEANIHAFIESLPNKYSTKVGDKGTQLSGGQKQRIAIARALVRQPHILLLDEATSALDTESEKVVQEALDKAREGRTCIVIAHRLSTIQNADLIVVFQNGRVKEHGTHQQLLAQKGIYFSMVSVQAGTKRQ

Broadly, the IC50 is the point on the concentration scale where inhibition reaches its midpoint. A higher IC50 goes with a need for much substance. For the molecule `COc1cc(CO)c(-c2c(CO)cc(OC)c3c2OCO3)c2c1OCO2`, the half-maximal inhibitory concentration (IC50) (in the data set on KB; with DU-145; in the data set on A549; in data set [2]) was > 100 µM each time. Besides, the inhibition result with KBVIN [1] is “inactive”.
In the case of `COC(=O)c1c(Br)c(OC)c2c(c1-c1c3c(c(OC)c(Br)c1C(=O)OC)OCO3)OCO2`, the IC50 (with KB; with DU-145; in the data set with A549; in data set [2]) was > 100 µM in each case. Besides, the inhibition entry in the data set with KBVIN [1] was “inactive”.
Regarding `COc1cc(COC(=O)c2ccc(C(F)(F)F)nc2)c(-c2c(COC(=O)c3ccc(C(F)(F)F)nc3)cc(OC)c3c2OCO3)c2c1OCO2`, the IC50 (with KB; with DU-145; in the data set with A549; in data set [2]) was > 100 µM each time. Besides, the inhibition result in the data set with KBVIN [1] was “inactive”.
`COc1cc(COC(=O)c2ccc(C#N)cc2)c(-c2c(COC(=O)c3ccc(C#N)cc3)cc(OC)c3c2OCO3)c2c1OCO2`: the IC50 (in the data set with KB; in the data set on DU-145; in the data set with A549; in [2]) was > 100 µM in each case. The inhibition result in the data set with KBVIN [1] was “inactive”.
Turning to `CCCC(=O)OCc1c(Br)c(OC)c2c(c1-c1c(COC(=O)CCC)c(Br)c(OC)c3c1OCO3)OCO2`, the Activity entry (in the data set with KB; in the data set on DU-145; in the data set on A549; in data set [2]) was “Toxic” throughout. For the same molecule, the inhibition entry with KBVIN [1] is “inactive”.
What is called EC50 is the concentration that produces a half-maximal response. Regarding `COc1cc(C(=O)OCc2cc(OC)c3c(c2-c2c(COC(=O)c4cc(OC)c(OC)c(OC)c4)cc(OC)c4c2OCO4)OCO3)cc(OC)c1OC`, the IC50 (with KB; in the data set with DU-145; in the data set with A549; in data set [2]) was > 100 µM each time. The “fold change (FC)” value in data set [3] was found to be 1.2; in the data set on KBVIN [6], 222; in the data set on KBVIN [10], 566; with KBVIN [11], 23. For the same molecule, the result with KBVIN [4], in the data set with KBVIN [7] and in the data set on KBVIN [9] was Active. The “inhibition (INH)” value in [5] is recorded as “Dose-dependent effect”. Also, the inhibition result with NIH3T3 [8] and with NIH3T3 [12] was “Active” each time. The inhibition entry in the data set on KBVIN [13] is “Dose-dependent effect”. The EC50 in data set [14] was 1.87 µM.
As to `COc1c2c(c3c(c1Br)c(=O)oc(=O)c1c(Br)c(OC)c4c(c13)OCO4)OCO2`, the IC50 (with KB; with DU-145; in the data set with A549; in [2]) was > 100 µM each time. Besides, the inhibition entry with KBVIN [1] was “inactive”.
Regarding `COc1cc(COC(=O)CCC(=O)O)c(-c2c(COC(=O)CCC(=O)O)cc(OC)c3c2OCO3)c2c1OCO2`, the IC50 (in the data set on KB; with DU-145; with A549; in [2]) was > 100 µM throughout. Besides, the inhibition entry in the data set on KBVIN [1] was “inactive”.
Take `COc1c(Br)c(CO)c(-c2c(CO)c(Br)c(OC)c3c2OCO3)c2c1OCO2`: the IC50 (with KB; with DU-145; in the data set with A549; in data set [2]) was > 100 µM each time. The inhibition entry with KBVIN [1] is “inactive”.
As for `COc1cc(COC(=O)C(C)(C)C)c(-c2c(COC(=O)C(C)(C)C)cc(OC)c3c2OCO3)c2c1OCO2`, the IC50 (in the data set with KB; in the data set on DU-145; in the data set with A549; in [2]) was > 100 µM in each case. Also, the “fold change (FC)” value in data set [3] was 1.2; in the data set with KBVIN [6] it was 37; in the data set on KBVIN [10], 349; in the data set with KBVIN [11] it was 46. The result with KBVIN [4], in the data set with KBVIN [7] and with KBVIN [9] was Active. Moreover, the “inhibition (INH)” value in data set [5] was “Dose-dependent effect”. In addition, the inhibition entry in the data set with NIH3T3 [8] and with NIH3T3 [12] was “Active” each time. Moreover, the inhibition result in the data set with KBVIN [13] was “Dose-dependent effect”. For the same molecule, the EC50 in data set [14] turned out to be 2.81 µM.
`COc1cc(COC(=O)c2ccc([N+](=O)[O-])cc2)c(-c2c(COC(=O)c3ccc([N+](=O)[O-])cc3)cc(OC)c3c2OCO3)c2c1OCO2`: the IC50 (in the data set on KB; in the data set with DU-145; with A549; in data set [2]) was > 100 µM each time. Moreover, the inhibition entry in the data set on KBVIN [1] is “inactive”.
As to `COC(=O)c1c(I)c(OC)c2c(c1-c1c3c(c(OC)c(I)c1C(=O)OC)OCO3)OCO2`, the IC50 (with KB; in the data set on DU-145; in the data set on A549; in data set [2]) was > 100 µM in each case. The inhibition entry in the data set with KBVIN [1] is “inactive”.
Consider `COc1ccc(CCN(C)CCCC(C#N)(c2ccc(OC)c(OC)c2)C(C)C)cc1OC` (centres undefined), for which the “fold change (FC)” value in [3] worked out at 1.2; in the data set on KBVIN [6], 31; in the data set with KBVIN [10] it was 109; in the data set on KBVIN [11] it was 9. In addition, the result with KBVIN [4], with KBVIN [7] and with KBVIN [9] was Active.
Take `CCCCCCCCCCCC(=O)OCc1cc(OC)c2c(c1-c1c(COC(=O)CCCCCCCCCCC)cc(OC)c3c1OCO3)OCO2`: the IC50 (in the data set with KB; in the data set on DU-145; in the data set on A549; in data set [2]) was > 100 µM throughout. Besides, the inhibition result in the data set with KBVIN [1] was “inactive”.
Regarding `COc1cc(COC(=O)c2ccc3c(c2)OCO3)c(-c2c(COC(=O)c3ccc4c(c3)OCO4)cc(OC)c3c2OCO3)c2c1OCO2`, the IC50 (in the data set with KB; in the data set on DU-145; in the data set with A549; in [2]) was > 100 µM throughout. Also, the inhibition result with KBVIN [1] is “inactive”.
For `COc1cc(COC(=O)c2ccc3ccccc3n2)c(-c2c(COC(=O)c3ccc4ccccc4n3)cc(OC)c3c2OCO3)c2c1OCO2`, the Activity entry (in the data set on KB; in the data set on DU-145; in the data set with A549; in [2]) was “Toxic” in each case. The inhibition entry in the data set with KBVIN [1] was “Active”.
In the case of `COc1c(Br)c(CO)c(-c2c3c(c(OC)c(Br)c2C(=O)O)OCO3)c2c1OCO2`, the IC50 (in the data set with KB; in the data set on DU-145; in the data set on A549; in data set [2]) was > 100 µM in each case. For the same molecule, the inhibition entry in the data set on KBVIN [1] was “inactive”.
On to `COc1cc(COC(C)=O)c(-c2c(COC(C)=O)cc(OC)c3c2OCO3)c2c1OCO2`, for which the IC50 (in the data set with KB; in the data set with DU-145; in the data set on A549; in [2]) was > 100 µM in each case. Besides, the inhibition result with KBVIN [1] is “inactive”.
Take `COc1ccc(C(=O)OCc2cc(OC)c3c(c2-c2c(COC(=O)c4ccc(OC)c(OC)c4)cc(OC)c4c2OCO4)OCO3)cc1OC`: the IC50 (in the data set on KB; in the data set on DU-145; with A549; in data set [2]) was > 100 µM throughout. Further, the “fold change (FC)” value was 1.2 in [3], 89 in the data set on KBVIN [6], 202 with KBVIN [10] and 21 in the data set on KBVIN [11]. Besides, the inhibition entry in the data set on NIH3T3 [8] and in the data set on NIH3T3 [12] was “Active” each time.

Source of the values: ChEMBL document CHEMBL2086383, “Antitumor agents. 293. Nontoxic dimethyl-4,4'-dimethoxy-5,6,5',6'-dimethylenedioxybiphenyl-2,2'-dicarboxylate (DDB) analogues chemosensitize multidrug-resistant cancer cells to clinical anticancer drugs” (J Med Chem, 2012).
